Screening results: PubChem BioAssay, Sanford-Burnham Center for Chemical Genomics
A selection: hits, their analogues and other compounds. The true share with any hit is near 1.5%.
APJ ag – agonists of human APJ apelin receptor. AID 2520. activation, % at 20 µM. CHO-K1 APJ PathHunter beta-arrestin, luminescence; 0% DMSO wells, 100% apelin. 0.11% of 330,000 active;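 active means activation more than six SD over the plate average, tested at 20 µM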
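Test system – PathHunter CHO-K1 APJ (AGTRL-1) beta-arrestin reporter cells · Input – 1000 cells/well · Compound – single test compound dose, 20 µM final, 1% DMSO · Times – compound stimulation 90 min at 25 °C, detection 60 min · Technique – beta-gal luminescence · Read-out basis – APJ–arrestin association signal · Control set – negative DMSO alone, positive Apelin-13 at 10 nM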
APJ antagonist – blocks the human apelin receptor APJ | AID 2521 | P35414 | CHO-K1 APJ beta-arrestin complementation, luminescence | inhibition, % at 20 µM | 0.32% of 330,000 active;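 active means inhibition above about 40% at 20 µM, limit read from the data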;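 further: cells challenged with 10 nM apelin-13 agonist together with compound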
EBI2 block – blocks human EBI2 receptor beta-arrestin signaling | inhibition, % at 5 µM | 0.81% of 360,000 active | P32249 | EBI2 beta-arrestin recruitment, luminescence, 7a,25-OHC stimulated; in the data active means inhibition above about 38%;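 further: enzyme fragment complementation signal reports receptor beta-arrestin coupling in cells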
Target sequence (P32249 whole entry, looked up, the tested form may be a part): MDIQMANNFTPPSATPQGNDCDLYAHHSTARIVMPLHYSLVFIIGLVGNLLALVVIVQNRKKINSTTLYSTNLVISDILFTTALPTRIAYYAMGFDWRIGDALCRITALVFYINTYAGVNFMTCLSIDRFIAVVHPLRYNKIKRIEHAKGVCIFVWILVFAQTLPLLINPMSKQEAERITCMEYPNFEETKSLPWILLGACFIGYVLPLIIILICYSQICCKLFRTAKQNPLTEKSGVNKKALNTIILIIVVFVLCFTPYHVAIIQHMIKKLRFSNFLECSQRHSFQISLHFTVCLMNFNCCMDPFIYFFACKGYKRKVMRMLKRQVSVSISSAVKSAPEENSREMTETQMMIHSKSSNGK
CXCR6 block – blocks human CXCR6 beta-arrestin recruitment; O00574; CHO-K1 PathHunter CXCR6 beta-arrestin, luminescence; inhibition, % at 20 µM; 0.36% of 360,000 active; in the data active means inhibition above about 34%, passing the limit was not always enough;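 further: antagonist mode with CXCL16 agonist at 10 nM final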
CCR6 antagonist – antagonists of human CCR6 receptor. CHO-K1 CCR6 PathHunter beta-arrestin, luminescence, CCL20-stimulated. inhibition, % at 20 µM. P51684. 0.49% of 340,000 active;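 active means compounds whose inhibition of the agonist-driven luminescence signal at 20 µM reaches about 50%, limit read from the data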;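 further: cells stimulated with CCL20 at 14 nM final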
Target sequence (P51684 whole entry, looked up): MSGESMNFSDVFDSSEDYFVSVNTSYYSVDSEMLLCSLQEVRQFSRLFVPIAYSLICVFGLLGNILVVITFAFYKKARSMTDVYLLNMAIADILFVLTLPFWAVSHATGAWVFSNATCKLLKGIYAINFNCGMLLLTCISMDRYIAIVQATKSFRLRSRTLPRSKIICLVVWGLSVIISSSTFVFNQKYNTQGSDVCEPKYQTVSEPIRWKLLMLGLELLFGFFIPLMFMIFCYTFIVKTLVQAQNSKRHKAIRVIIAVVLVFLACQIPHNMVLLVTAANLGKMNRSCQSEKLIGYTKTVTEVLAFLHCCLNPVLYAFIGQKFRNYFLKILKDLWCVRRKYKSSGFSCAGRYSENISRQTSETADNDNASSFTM
Large screens that a line does not name were inactive.

O=C(NCCc1ccccc1)C1=CCN(S(=O)(=O)c2ccccc2)CC1	none
CCS(=O)(=O)c1ncc(Cl)c(C(=O)Nc2ccccc2OC)n1	EBI2 block 79
O=S(=O)(/N=C(\c1ccc(F)cc1)N1CCOCC1)c1ccccc1	none (no result: APJ ag, APJ antagonist, CCR6 antagonist)
O=C1CCCC(=NCc2ccco2)C1	none
CC1CC(C)CN(C(C(=O)NC2CCCCC2)c2cc3ccccc3o2)C1 (stereo unspecified)	none (no result: APJ ag, APJ antagonist, CCR6 antagonist)
O=C(Nc1nc2cc3c(cc2s1)OCCO3)c1ccc([N+](=O)[O-])o1	none
CCCCCCCCCCCCC/C=C/[C@@H](O)[C@@H](N)CO	CCR6 antagonist 66.7
CC(=O)Nc1cc(-c2ccccc2CN(C)C)cn2c(-c3ccc(C(C)=O)cc3)cnc12	none (no result: APJ ag, APJ antagonist, CCR6 antagonist)
CC(C)(C)S(=O)(=O)/C(C#N)=C/c1cccn1S(=O)(=O)c1ccccc1	none (no result: APJ ag, APJ antagonist, CCR6 antagonist)
CCc1ccc(S(=O)(=O)c2nnn3c2nc(N2CCOCC2)c2ccccc23)cc1	none
NS(=O)(=O)c1ccc(N=Nc2c(-c3ccccc3)[nH]n(-c3nc(-c4ccccc4)cs3)c2=O)cc1	CXCR6 block 44
COc1ccc(S(=O)(=O)Nc2cc(SCC(=O)O)c(O)c3ccccc23)cc1	none
CCN(CC)c1ccc(C(=O)NNC(=O)CCNC(=O)c2ccccc2)cc1	none
C=CCOc1cccc(C(=O)/C=C2/C(=O)Nc3ccccc32)c1	EBI2 block 84
Cc1ccccc1-c1nc(CS(=O)CC(=O)NCc2ccccn2)c(C)o1 (stereo unspecified)	none
COc1ccccc1NC(=O)COc1ccc(/C=N/NC(=O)CSCc2ccc(Cl)cc2)cc1	APJ antagonist 64
O=C1C=CC(=O)N1c1ccc(O)cc1	CCR6 antagonist 80.7
Cc1nnc(N=c2ssnc2Cl)o1	EBI2 block 41.1, CCR6 antagonist 55.9
O=C(Nc1ccc2c(c1)OCO2)c1ccccc1	none
NNc1ncnc2scc(-c3ccc(Cl)cc3)c12	APJ antagonist 46
COc1ccc(S(=O)(=O)NC2CC(=O)N(c3ccccc3)C2)cc1C (stereo unspecified)	none
C[C@@]12C(C[C@H](O)[C@@]34C[C@@H](CCC13)[C@@H](CO)C4=O)[C@](C)(C(=O)O)CC[C@@H]2O (stereo partly specified)	none (no result: APJ ag, APJ antagonist, CCR6 antagonist)
O=C(CNc1ccc(Br)cc1)c1ccc(O)cc1	none
COc1ccc(C(=O)/C=C/C(=O)N(CC(=O)NC2CCCCC2)Cc2ccc(F)cc2)c(O)c1	CXCR6 block 60, CCR6 antagonist 98 (no result: APJ ag, APJ antagonist)
Cc1cc(NS(=O)(=O)c2ccc(NC(=O)c3ccc(Cl)cc3Cl)cc2)no1	none
CC(C)CCNC(=O)C1CCC(CNS(=O)(=O)c2cccc3nsnc23)CC1 (stereo unspecified)	none
O=[N+]([O-])c1ccc(Sc2cccc[n+]2[O-])c2nonc12	EBI2 block 58, CXCR6 block 110, CCR6 antagonist 115 (no result: APJ ag, APJ antagonist)
O=C(NNC(=O)c1cccc(Br)c1)Nc1ccc(Cl)cc1	none
CC(NC(=O)Cn1ncc(Cl)c(Cl)c1=O)C12CC3CC(CC(C3)C1)C2 (stereo unspecified)	EBI2 block 63.3 (no result: APJ ag, APJ antagonist)
COc1cc(/C=C2\COC/C(=C\c3ccc(O)c(OC)c3)C2=O)ccc1O	APJ antagonist 44, CXCR6 block 41, CCR6 antagonist 56
C=CC(=O)N1C/C(=C/c2ccc(F)cc2)C(=O)/C(=C\c2ccc(F)cc2)C1	EBI2 block 52.9, CXCR6 block 72.3, CCR6 antagonist 83.9 (no result: APJ ag, APJ antagonist)
COc1ccc(C(=O)/C=C/C(=O)N(CC(=O)NCCC(C)C)Cc2cccs2)c(O)c1	CCR6 antagonist 85 (no result: APJ ag, APJ antagonist)
CCC(C)c1ccc(NC(=O)c2ccco2)cc1 (stereo unspecified)	none
CN(C)C(=O)CSc1cccc2cccnc12	CXCR6 block 55, CCR6 antagonist 66
C=CCOC(=O)C(C#N)c1nc2ccccc2nc1N1CCN(c2ccccc2OC)CC1 (stereo unspecified)	CCR6 antagonist 52
Cc1ccsc1C=Nc1ccc(O)cc1	EBI2 block 44.6
O=C(NCc1ccccc1Cl)[C@H]1CCCN1C(=O)[C@H]1CCCN1C(=O)c1cccs1	none (no result: APJ ag, APJ antagonist, CCR6 antagonist)
Cc1cc(/C=C(\C#N)C(=O)NCc2cccs2)c(C)n1-c1ccccc1F	EBI2 block 51
O=C(NCC1CCCCC1)C12CN(Cc3ccccc3)CC1C(c1cccc([N+](=O)[O-])c1)=NO2 (stereo unspecified)	none
Cc1sc(NC(=O)c2ccco2)c(CN2CCCCC2)c1C	none
CCOC(=O)C1(C)CCN1C(=O)c1ccc(SC(F)(F)F)cc1 (stereo unspecified)	none (no result: APJ ag, APJ antagonist, CCR6 antagonist)
CS(=O)(=O)N(CC(=O)N1CCCC1)c1cccc(F)c1	none
CN(C)C(=S)N=Nc1[nH]c2ccccc2c1O	CCR6 antagonist 63.0 (no result: EBI2 block, CXCR6 block)
Cc1cccc(OCC(=O)NCC(=O)N/N=C/c2cc(Br)cc(Br)c2O)c1	CXCR6 block 45.4
COc1cccc(CNc2cc(CSc3ccc(Cl)cc3)nc(C)n2)c1	EBI2 block 49
Cc1ccc(NC2=C/C(=N\S(=O)(=O)c3cccs3)c3ccccc3C2=O)c(C)c1	CCR6 antagonist 59
Clc1ccc(-c2csc3ncnc(Cl)c23)cc1	none
Cn1c(N=Nc2ccc(N3CCOCC3)cc2)[n+](C)c2ccccc21	CXCR6 block 54, CCR6 antagonist 63 (no result: APJ ag, APJ antagonist)
O=C(O)c1ccccc1NS(=O)(=O)c1ccc(NNC(=S)Nc2ccc(OC(F)F)cc2)c([N+](=O)[O-])c1	CXCR6 block 35, CCR6 antagonist 53 (no result: APJ ag, APJ antagonist)
COc1ccccc1N=Nc1ccc(O)c2ncccc12	CCR6 antagonist 54
COc1cccc(-c2ncc3ccccc3c2COC(=O)CCC(=O)O)c1	none
CCCCn1c(NC(=O)c2ccc(F)cc2)c(C#N)c2nc3ccccc3nc21	APJ antagonist 56.1 (no result: EBI2 block, CXCR6 block, CCR6 antagonist)
COc1cc(/C=C2\CC/C(=C\c3cc(OC)c(O)c(OC)c3)C2=O)cc(OC)c1O	CXCR6 block 42.2, CCR6 antagonist 54.9
C[C@@H]1CN([C@@H](C)CO)C(=O)CCCn2nncc2CO[C@@H]1CN(C)C(=O)Nc1cccc(C(F)(F)F)c1	none (no result: APJ ag, APJ antagonist, CCR6 antagonist)
CCN(CC)CCn1c(NC(=O)c2ccccc2O)nc2ccccc21	CXCR6 block 57 (no result: CCR6 antagonist)
Cn1c(NCC(O)CO)nc2c1c(=O)n(Cc1ccc(Cl)c(Cl)c1)c(=O)n2C (stereo unspecified)	none
O=C(NC(=S)Nc1cc(Cl)ccc1O)c1cccc(Br)c1	CCR6 antagonist 59
CC(=O)NC(c1ccc(C)cc1)c1cc([N+](=O)[O-])c2cccnc2c1O (stereo unspecified)	CXCR6 block 48.0 (no result: CCR6 antagonist)
C#CC(=O)N(c1cc(OC)ccc1OC)C(C(=O)NC1CCCC1)c1cccs1 (stereo unspecified)	EBI2 block 50.2
Cc1ccc(/C=C/C(=O)NCc2cccs2)c(C)c1	none
COc1cc2nc(C3CCC3)nc(N3CCN(c4ccccn4)CC3)c2cc1OC	EBI2 block 52
COc1ccc(CC2=CC(=O)c3ccccc3C2=O)cc1	CXCR6 block 40.6
COc1cc(/C=C2\SC(=O)N(Cc3ccc(F)cc3)C2=O)cc([N+](=O)[O-])c1O	CCR6 antagonist 50
